Bioassay records from PubChem BioAssay.
FLuc stim CS – FLuc activators, initial screening, artefact control for FLuc-dependent activation tests, biochemical, ATPlite luminescence | AID 1027, 2008 | activation factor at 10 µM | Luciferin 4-monooxygenase (Photinus pyralis), P08659 | 200,000 tested, under 10 active | ATPlite luciferase biochemical, 10 min; 0 = ATP-free wells, 1 = DMSO control;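 active = luciferase activation factor, scaled between plate controls, of at least 2 with compound at 10 µM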
Target sequence (P08659 whole entry, looked up): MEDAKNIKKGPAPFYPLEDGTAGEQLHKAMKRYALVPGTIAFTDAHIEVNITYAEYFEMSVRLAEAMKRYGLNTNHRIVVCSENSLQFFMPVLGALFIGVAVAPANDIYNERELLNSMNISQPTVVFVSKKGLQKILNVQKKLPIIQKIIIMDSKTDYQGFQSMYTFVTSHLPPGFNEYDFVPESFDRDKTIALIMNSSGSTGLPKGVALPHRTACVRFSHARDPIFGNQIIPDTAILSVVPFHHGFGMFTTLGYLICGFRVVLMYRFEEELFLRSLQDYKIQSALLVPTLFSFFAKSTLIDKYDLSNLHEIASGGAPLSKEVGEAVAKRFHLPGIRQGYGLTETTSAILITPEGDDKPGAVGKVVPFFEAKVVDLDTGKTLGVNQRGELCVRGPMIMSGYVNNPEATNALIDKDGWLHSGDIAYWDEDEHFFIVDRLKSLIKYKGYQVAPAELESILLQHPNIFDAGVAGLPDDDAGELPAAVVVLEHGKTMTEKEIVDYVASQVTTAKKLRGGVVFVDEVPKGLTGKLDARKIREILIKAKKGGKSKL
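System: cell-free luciferase reagent; medium: PBS as buffer for the ATP substrate; doses: test compounds dosed from 2 mM stocks in 100% DMSO; incubation: 10 min, room temperature; measured by: luminescence from luciferase reaction; read-out: luciferase activation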
TRAIL sens C8 – viability loss with TRAIL in NB7+C8 cells, primary screen, TRAIL sensitizer project, cell-based, ATPlite luminescence; inhibition (viability loss, TRAIL sensitization), % at 10 µM; 360,000 compounds, 1% hits;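 active = compounds causing at least 50% loss of cell viability in the single-dose screen, relative to plate controls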
APP 5'UTR act – activators of APP 5'UTR luciferase reporter, primary screen, SH-SY5Y cells. activation, % at 2 µM. SH-SY5Y APP 5'UTR luciferase reporter, luminescence; zero percent = DMSO vehicle wells. 190,000 compounds, 1% hits;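 active = activation above a set limit, based on mean plus 3 SD of controls, cut at about 140% in these data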
NF-kB expr up – activators of NF-kB expression in neurons, primary screen, cell-based, HTS; human neuronal cells, NF-kB reporter expression; stronger effect = higher value; 190,000 compounds, 1.6% hits; fold change at 12.5 µM; AID 1239, 2008; in the data active = fold change above about 3.3
FLuc inhib CS – firefly luciferase enzyme inhibitors, primary screen, artefact control for luciferase-based inhibitor screens, biochemical, luminescence, ATPLite. AID 1006, 2008. Luciferin 4-monooxygenase (Photinus pyralis), P08659. 200,000 compounds, 1.5% hits. 10 min. inhibition, % at 10 µM;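 active = inhibition above about 50% when tested at 10 µM, limit read from the data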
PPC-1+TRAIL kill – compounds killing PPC-1 cancer cells with TRAIL present, primary screen, TRAIL potentiator project, ATPLite luminescence, uHTS. PPC-1 cells + TRAIL, ATPLite viability luminescence. cell killing (% activity), % at 4 µM or 5 µM. 220,000 compounds, 0.41% hits. AID 1443, 2008;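 active = cell killing above 50% in the first pass at 4 µM, then a duplicate retest at 5 µM averaging 50% or more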
Numbers stand for hits; 0 = inactive; - = no result given. Most compounds without a hit are left out; they make up all but 2.2% or so of the library.

SMILES	FLuc stim CS	TRAIL sens C8	APP 5'UTR act	NF-kB expr up	FLuc inhib CS	PPC-1+TRAIL kill
NC(Cc1ccc(C(F)(F)F)cc1)c1csc(Nc2nncc3ccccc23)n1 (centres undefined)	-	69	-	-	-	-
O=S(=O)(c1ccc2c(c1)C(=NO)c1cc(S(=O)(=O)N3CCCCC3)ccc1-2)N1CCCCC1	0	91	0	0	0	95
CCOc1cccc(-c2ccc3nncn3c2)c1	-	0	-	-	-	-
CC(=O)c1cccc(NC(=O)c2cc(C(C)C)on2)c1	0	0	0	3.85	0	0
Oc1ccc(-c2nnc(SCC3CCCCC3)o2)cc1	0	72.5	0	4.89	0	0
O=c1[nH]nc(-c2ccccc2)c2ccccc12	-	0	-	-	-	0
Cc1cc(N/C=C/C(=O)c2ccccc2)ccc1Br	-	0	-	-	-	-
Cc1ccccc1/C(N)=N/OC(=O)c1cccs1	0	0	0	0	69	0
Cc1[nH]n(-c2nc(-c3cccc([N+](=O)[O-])c3)cs2)c(=O)c1C	0	0	0	0	61	0
Cc1ccc(/C=C/C(=O)c2ccc(C)cc2)cc1	0	0	0	0	54.1	0
Nc1[nH]c(C(=O)c2ccccc2)c(-c2cccc3ccccc23)c1C(=O)NCc1ccccc1	-	0	-	-	-	-
CCCNC(=O)C1(C)CCCN(Cc2ccc(C(F)(F)F)cc2)C1 (centres undefined)	-	0	-	-	-	-
Cc1nnc(N2CCOCC2)c2nn(-c3ccccc3)c(C)c12	0	0	0	0	0	0
NS(=O)(=O)c1ccc(CCNC(=O)NC2(C(F)(F)F)Oc3ccccc3O2)cc1	0	0	0	3.9	0	0
CCC(=O)OCC(=O)N=c1sccn1Cc1ccccc1Cl	-	0	-	-	-	-
CCS(=O)(=O)c1ncc(Cl)c(C(=O)Nc2ccc(S(=O)(=O)N(C)c3ccccc3)cc2)n1	-	98	-	-	-	-
COc1ccc(NC(=O)/C(C#N)=C/c2ccc(-c3ccc(Cl)c(C(=O)O)c3)o2)cc1	-	60	-	-	-	-
CCOC(=O)c1ccc(N/C=C/C(=O)c2ccccc2)cc1	0	0	164	4.8	0	0
O=C(O)/C=C\C(=O)Nc1ccccc1C#Cc1ccc(Br)cc1	0	0	158	8	0	0
O=C(N/N=C/c1ccccc1F)c1csc2c1CCCC2	0	0	0	4.04	0	0
CC(=O)c1ccccc1OCC(O)CN1CCN(CCN2C(=O)c3cccc4cccc(c34)C2=O)CC1 (centres undefined)	0	60	0	-	0	0
Cc1csc(NC(=O)c2cccn2C)n1	0	0	0	0	0	0
Cc1ccc(NC(=S)Nc2cccc3cnccc23)cc1	0	0	0	0	0	0
Cc1cccc(NC(=S)NNC(=O)c2sccc2C)c1	0	0	0	0	0	0
COc1ccc2sc(N(CCCN(C)C)C(=O)c3ccc(S(=O)(=O)N4CCc5ccccc5C4)cc3)nc2c1	-	93	-	-	-	-
SMILES	FLuc stim CS	TRAIL sens C8	APP 5'UTR act	NF-kB expr up	FLuc inhib CS	PPC-1+TRAIL kill
CCOC(=O)N1CCN(Cc2ccc(O)c3ncccc23)CC1	0	-	0	4.8	0	0
Cc1ccccc1NC(=S)Nc1cccc2cnccc12	0	0	0	0	0	0
Cc1ccc(S(=O)(=O)Nc2ccc(-c3cn4ccc(C)cc4n3)cc2)cc1	0	0	0	0	0	0
CN1CCN(c2ccc(-c3cccc(NC(=O)COc4ccc(Cl)cc4Cl)c3)nn2)CC1	-	67	-	-	-	-
CCOC(=O)c1c(C)oc2c1c1c(c3ccccc32)OCN(Cc2cccnc2)C1	0	0	0	4.7	0	0
Cn1ccc2c(N3CCCCCCC3)cc3c(c21)C1CCC3O1 (centres undefined)	-	0	-	-	-	-
C=CCNC(=S)NNC(=O)COc1ccc(Br)cc1	0	0	0	0	0	0
Cc1nn(-c2ccccc2)c(Cl)c1C(=O)N1CCN(c2ncnc3c2cnn3-c2ccccc2)CC1	0	73	0	0	0	0
COCc1cc(CN2CCCC2)c(O)c2ncccc12	0	0	0	0	0	0
OC(c1cc(Cl)cc(Cl)c1)c1ncc(-c2cccc(F)c2)[nH]1 (centres undefined)	-	0	-	-	-	-
O=C1c2cccc3cc([N+](=O)[O-])cc(c23)C(=O)N1CCN1CCCC1	-	59	-	-	-	0
